# Screens from PubChem.
# In the library only some 2% were active in any assay of this set; here they are far more common.
# VLA-4 inh: inhibition in human VLA-4 binding assay, primary screen, VLA-4 allosteric modulator project, MLPCN library, flow cytometry, VLA-4 expressing cells; Integrin alpha-4 (Homo sapiens), P13612; ligand binding flow cytometry; inhibition, % (about 7 µM as worked out from the volumes in the protocol); hit rate 0.2% among 330,000; AID 2557, 2010; in the data active = inhibition above about 50%
# Target sequence (P13612 whole entry, looked up): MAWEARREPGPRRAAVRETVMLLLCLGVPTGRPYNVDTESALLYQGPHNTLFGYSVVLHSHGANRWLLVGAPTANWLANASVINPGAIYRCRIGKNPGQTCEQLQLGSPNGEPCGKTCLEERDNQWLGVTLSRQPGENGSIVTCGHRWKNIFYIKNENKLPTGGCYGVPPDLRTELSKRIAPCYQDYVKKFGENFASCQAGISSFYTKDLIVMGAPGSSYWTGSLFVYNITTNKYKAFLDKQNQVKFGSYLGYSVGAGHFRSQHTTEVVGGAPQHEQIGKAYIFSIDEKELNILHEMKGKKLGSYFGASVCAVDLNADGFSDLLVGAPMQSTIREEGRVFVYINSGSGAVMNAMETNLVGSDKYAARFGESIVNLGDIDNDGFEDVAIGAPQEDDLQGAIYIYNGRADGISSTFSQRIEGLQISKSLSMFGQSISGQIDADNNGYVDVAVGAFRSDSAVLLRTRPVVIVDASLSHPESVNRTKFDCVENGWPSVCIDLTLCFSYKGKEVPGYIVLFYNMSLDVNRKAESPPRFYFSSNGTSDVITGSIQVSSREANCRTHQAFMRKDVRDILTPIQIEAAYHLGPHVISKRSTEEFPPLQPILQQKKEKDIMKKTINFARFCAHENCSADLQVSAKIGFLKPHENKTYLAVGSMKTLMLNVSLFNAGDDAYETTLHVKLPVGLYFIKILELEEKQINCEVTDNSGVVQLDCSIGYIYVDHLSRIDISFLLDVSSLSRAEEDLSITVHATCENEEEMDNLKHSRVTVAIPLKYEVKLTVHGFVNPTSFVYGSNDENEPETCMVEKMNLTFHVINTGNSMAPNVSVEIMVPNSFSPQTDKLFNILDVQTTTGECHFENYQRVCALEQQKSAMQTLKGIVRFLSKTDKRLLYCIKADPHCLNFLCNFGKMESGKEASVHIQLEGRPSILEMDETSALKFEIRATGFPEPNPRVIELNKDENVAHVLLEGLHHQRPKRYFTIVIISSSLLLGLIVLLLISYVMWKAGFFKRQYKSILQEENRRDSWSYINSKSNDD
# ABCB6 inh MLPCN: ABCB6 transporter inhibitors, primary screen, K562-ABCB6 cells, flow cytometry, MLPCN library | ATP-binding cassette sub-family B member 6 (Homo sapiens), Q9NP58 | K562-ABCB6 porphyrin accumulation, 1 h; stronger effect = lower value | fluorescence ratio to DMSO, % at 10 µM | hit rate 0.19% among 360,000;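 active = fluorescence ratio to DMSO below 75%, the collection mean minus 3 SD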;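 note: signal is porphyrin accumulated inside mitochondria; 100% equals median channel fluorescence of DMSO control wells; lower ratio means ABCB6 inhibition with less porphyrin fluorescence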
# Granule exo inh: LAMP-1 surface exposure blockers, TALL-104 cells – cell-based, flow cytometry, MLPCN library, primary screen; AID 651702, 2012; inhibition, % at 10 µM; TALL-104 LAMP-1 surface exposure; cells stimulated with thapsigargin and PMA; hit rate 0.66% among 360,000;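 active = inhibition above about 55%, limit read from the data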
# FGF22 binding: binders of human FGF22 protein, primary screen, FGF22 synaptogenesis inhibitor project, biophysical, thermal shift, single point; recombinant FGF22 thermal shift, SYPRO orange fluorescence; percent of sucrose octasulfate shift, DMSO zero; activity (Tm shift, normalised), % at 9.99 µM; hit rate 1.5% among 340,000;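 active = mean Tm shift, scaled 0 neutral to 100 positive control, at about 1.3% or above, every replicate too, limit read from the data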
# DAGLB inh: DAGLB lipase inhibitors, primary screen, biochemical, fluorescence, HTS; Diacylglycerol lipase-beta (Homo sapiens), Q8NCG7; HEK293T DAGLB membrane lysate, EnzChek fluorogenic substrate; inhibition, % at 5.17 µM; hit rate 0.059% among 340,000; AID 504411, 2011; in the data active = inhibition above about 34%;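 note: 0% = enzyme with vehicle and 100% = wells lacking enzyme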
# MT1-MMP act inh: blockers of MT1-MMP proenzyme processing, primary screen, HT1080 RFP-PRO-GFP cells, GFP/RFP fluorescence; hit rate 0.061% among 360,000; GFP/RFP ratio change, % at 20 µM; GFP/RFP ratio fluorescence, overnight; percent of plate control window, DMSO zero; AID 651647, 2012; Matrix metalloproteinase-14 (Homo sapiens), P50281;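 active = GFP/RFP ratio change of at least 30% with cell ATP level not reduced by more than half and red fluorescence within 50% of control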
#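 Material – HT1080 RFP-PRO-GFP cells · Control set – DMSO wells and RFP-L50D-GFP cells · Incubation – overnight cell settling, then overnight compound exposure, 37 °C, 5% CO2 · Compound dosing – single-point 20 µM compound, 1% DMSO · Read-out – GFP/RFP fluorescence ratio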
# Exocytosis CP01: inhibitors of lytic granule exocytosis, confirmation, TALL-104 cells, flow cytometry, Cherry Pick01 | shares compounds with Granule exo inh | LAMP-1 externalization; stimulated with PMA plus thapsigargin | inhibition, % at 10 µM | hit rate 11% among 1,500; in the data active = inhibition above about 60%;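 note: 0% = stimulated vehicle wells and 100% = unstimulated wells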
# Numbers without * were called inactive; x = not tested or not shown.
SMILES,VLA-4 inh,ABCB6 inh MLPCN,Granule exo inh,FGF22 binding,DAGLB inh,MT1-MMP act inh,Exocytosis CP01
C[C@@H]1CCCCO[C@@H](CN(C)Cc2ccncc2)[C@@H](C)CN([C@H](C)CO)C(=O)c2cc(NC(=O)CCCN(C)C)ccc2O1,x,x,x,0,x,x,x
O=C(CN1C(=O)/C(=C\c2cccc(Br)c2)Oc2ccccc21)NCCCN1CCOCC1,27,100,64*,0,6,3,96*
CCc1ccc(NC(=O)CSCCO)cc1,7,100,85*,0,-2,1,-12
CO[C@@H]1CN(C)C(=O)c2ccc(NC(=O)Nc3ccc4c(c3)OCO4)cc2OC[C@H](C)NC[C@H]1C,x,x,x,1,x,x,x
CCN1C(=O)N[C@@H](c2cccc(C(F)(F)F)c2)[C@@H](C(=O)OC)[C@H]1C,0,96,101*,0,2,-1,-12
NC(Cc1ccc(Cl)cc1)c1csc(Nc2ccc(C(=O)c3ccccc3)cc2)n1 (stereo not given),x,97,58*,0,x,-9,10
CC1CC(=O)c2cnc(N3CCOCC3)nc2C1 (stereo not given),-2,98,100*,x,2,5,-4
CC(C)NC(=O)c1ccccc1NS(=O)(=O)c1ccc(Br)s1,x,99,59*,0,5,-2,-13
CC(C)NC(=O)N(C)C[C@@H]1Oc2ccc(NC(=O)Nc3ccc4c(c3)OCO4)cc2CC(=O)N([C@@H](C)CO)C[C@@H]1C,x,x,x,0,x,x,x
CCN(Cc1cccc(OC)c1)CC1CCCN(CCc2cccc(OC)c2)C1 (stereo not given),3,94,71*,0,-2,4,-13
C[C@H]1CN([C@@H](C)CO)C(=O)Cc2cc(NS(=O)(=O)c3ccc(Cl)cc3)ccc2O[C@H]1CN(C)Cc1ccncc1,x,x,x,0,x,x,x
COc1cccc(NC(=O)N[C@@H]2C=C[C@@H](CC(=O)NCc3ccccn3)O[C@@H]2CO)c1,x,x,x,0,x,x,x
CCC1(C)CC2(CCCN(CCC(O)(c3ccccc3)c3ccccc3)C2)CCO1 (stereo not given),2,97,58*,0,-6,-3,-11
O=c1c2cc(F)ccc2sn1-c1ccccc1Cl,x,101,64*,0,4,-1,103*
COCC(=O)Nc1ccc2c(c1)C(=O)N(C)[C@H]1CC[C@H](CC(=O)Nc3ccccc3F)O[C@@H]1CO2,x,x,x,0,x,x,x
Cc1ccc(NC(=O)CNC(=O)N2CC(=O)Nc3ccccc32)cc1F,8,98,-1,0,0,3,x
Cc1ccc(S(=O)(=O)Nc2cccc3c2O[C@@H](CN(C)CC2CCCCC2)[C@@H](C)CN([C@H](C)CO)C3=O)cc1,x,x,x,0,x,x,x
Cc1nn(C)c(C)c1CCC(=O)O,1,98,2,0,0,0,x
Cc1ccc2nc(-c3ccc(N4C(=O)CC(N5CCN(CCO)CC5)C4=O)cc3)sc2c1 (stereo not given),21,98,66*,x,0,12,62*
COc1ccc(NC(=O)c2ccccc2Oc2ccccc2)c(OC)c1,28,96,47,0,-8,0,x
Nc1ccccc1C(=O)NNc1c2ccccc2nc2ccccc12,8,91,30,0,14,18,x
Cc1ccccc1NC(=O)CSc1nc2c(c(=O)n(C)c(=O)n2C)n1C,-1,100,1,0,1,4,x
O=c1c2ccc(F)cc2sn1-c1ccccc1,x,97,71*,0,2,16,100*
CCCCN(CCO)c1ncnc2sc(-c3ccccc3)cc12,-21,99,92*,-1,-11,1,-10
C[C@H]1CCCCO[C@H](CN(C)C(=O)Cc2ccccc2)[C@@H](C)CN([C@@H](C)CO)C(=O)c2cc(NS(=O)(=O)c3cn(C)cn3)ccc2O1,x,x,x,0,x,x,x
SMILES,VLA-4 inh,ABCB6 inh MLPCN,Granule exo inh,FGF22 binding,DAGLB inh,MT1-MMP act inh,Exocytosis CP01
CC1CC(C)(C)Nc2ccc(OC(=O)c3ccco3)cc21 (stereo not given),24,114,82*,x,0,-78,-11
COc1cccc(CN(C)C(c2ccccc2)c2ccccc2)c1OC,13,101,89*,0,-13,-5,-2
COc1cccc2c1C(=O)c1ccc3ccccc3c1C2=O,19,96,61*,x,-6,8,78*
COc1ccc(NC(=O)N(C)C[C@@H]2Oc3cc(-c4ccc(C)cc4)ccc3S(=O)(=O)N([C@@H](C)CO)C[C@@H]2C)cc1,x,x,x,1,x,x,x
CN1CCN(CCCNC(=O)c2ccc(/C=C3\Sc4ccccc4N(Cc4ccccc4F)C3=O)cc2)CC1,x,92,66*,-1,4,-3,7
c1ccc(Nc2nc(NCc3ccco3)c3ccccc3n2)cc1,13,107,77*,0,0,0,6
Cc1cc(C(=O)Nc2ccc(Nc3ccccc3)cc2)ccc1[N+](=O)[O-],-1,100,64*,0,14,9,-3
COCC(=O)N1CC2(C1)[C@@H](c1ccc(-c3ccc(F)cc3)cc1)[C@@H](CO)N2C(C)=O,x,x,x,0,x,x,x
CN(Cc1cccs1)c1nc(-c2cccnc2)nc2ccccc12,4,85,84*,41,-3,-4,21
Cc1cccc(NC(=O)C(C)Sc2nc3ccccc3c(=O)n2CCCN2CCOCC2)c1 (stereo not given),9,93,0,0,-2,9,x
CCCCN(CCCNC(=O)CN1C(=O)COc2ccc(S(=O)(=O)N3CCC(C)CC3)cc21)Cc1ccccc1,13,99,60*,0,-7,3,-4
C[C@H]1CN([C@@H](C)CO)C(=O)c2cc(C#CC3CC3)cnc2O[C@@H]1CN(C)S(C)(=O)=O,x,x,x,0,x,x,x
O=C(O)c1cc2c(o1)CCC/C2=N\O,10,101,0,0,-2,9,x
Cc1ccc(S(=O)(=O)Nc2ccc3c(c2)C(=O)N([C@H](C)CO)C[C@@H](C)[C@H](CN(C)S(=O)(=O)c2cn(C)cn2)O3)cc1,x,x,x,0,x,x,x
